Data taken from the EternaBench riboswitch data.

Test system: MS2 coat protein
Experiment: apparent Kd, MS2 coat protein; higher = weaker binding; RNA-MaP array; FMN 200 µM where present
In short: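 The apparent Kd comes from binding curves fitted cluster by cluster, filtered, and summarised as a median. Those curves followed SNAP-549-labelled MS2 coat protein from 0.7 or 1.5 nM, doubling to 3 µM, on Illumina sequencing-chip clusters where stalled E. coli RNA polymerase had transcribed the designs, without and then with constant ligand. The buffer was 100 mM Tris-HCl pH 7.5, 80 mM KCl, 4 mM MgCl2, BSA, DTT, yeast tRNA and Tween-20, and green signal was normalised to red-channel RNA signal and control-cluster median Fmax.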

[1] = designed as: OFF switch for flavin mononucleotide, no ligand
[2] = ligand present: flavin mononucleotide, designed as: OFF switch for flavin mononucleotide
[3] = designed as: ON switch for flavin mononucleotide, no ligand
[4] = ligand present: flavin mononucleotide, designed as: ON switch for flavin mononucleotide

Sequence | apparent Kd [1] [nM] | apparent Kd [2] [nM] | apparent Kd [3] [nM] | apparent Kd [4] [nM]
GAUUUAGAGCAGGAUAUCAUAGAAUUAUAUGAAUGAGAAGGGCUCACAUGAGGAUCACCCAUGUGGUCCUAGAU | 21.1 | 167 |  | 
UGGUGACGUGUAGGAUAUGGAGGUGGGUUUUGGCCAGAAGGACAUGAGGAUCACCCAUGUGGUAGAGGGUUGGCGGUGGCCCGU | 17.7 | 15.2 |  | 
GAUCCUUCUGUUAGGAUAUGCUUUGGGCUUCCGCUGCAGAAGGAACAUGAGGAUCACCCAUGUCCGAUGCCGUC | 74 | 89.4 |  | 
ACUGUUUGACUCCUCUUAUACAUGAGGAUCACCCAUGUUAUCGAGGAUAUGCAUUAGAGUGUUUAGCAGAAGGCGAUGUAAUUG | 6.72 | 14.4 |  | 
UCUCAUAUGCAGGAUAUCCAUGGCGGGCGGAGAGGAGAAGGGCAUACAUGAGGAUCACCCAUGUGUCCCGUGGG | 27.2 | 41.2 |  | 
CUCGUGUGAGGAUAUCUAUUCCACGGACGGGAGUCUUGAUGAGAGAAGGCACAUGAGGAUCACCCAUGUAAUAA | 140 | 86.7 |  | 
GCACGGCAUGUAGGAUAUCGAGCGCCGGGCGCUCGAGAAGGACAUGAGGAUCACCCAUGUAGUCUCAGUGAGAGACUGCUGUGC | 18.3 | 36.2 |  | 
AAUCAUUAUCGUUAUUUAUAUUAUUCAGAAGGACAAUUAAUAGCACAUGAGGAUCACCCAUGUUUGUAGGAUAUGAUGUUAUAC |  |  | 15.2 | 7.95
UUUCCAUAGAUAGGAUAUCAGUUUACAUGAGGAUCACCCAUGUUCUCUUUGGUUAUAAUUAUAUCUGAGAAGGAUCUUGAUGAA |  |  | 29.6 | 26.3
GUCGGAAACGACAAAAGUAUGGAUCCAGAAGGCAUGACACAUGAGGAUCACCCAUGUCUAAGACAUGAGGAUAUGGAUCCAUAC |  |  | 5.24 | 3.67
AAAACAUGAGGAUCACCCAUGUAAAGUUCGGUUAAUAGAGGUGAGGAUAUACUAAAUUUUGGGUGGUAGAAGGCACUGGGUACA |  |  | 122 | 105
GACUAGGCAGGAUAUACAUGAGGAUCACCCAUGUGUCUGCGUUAAGCACGUGAAGACGGUAGAAGGGCCUACAC | 14.4 | 18.1 |  | 
UGGUACAUGGGAGGAUAUCCUCAAGAGACAUGAGGAUCACCCAUGUAUUAUAUGCCUCUUGGCAUGGAGAAGGCCCAUGUACCU |  |  | 56.2 | 55.4
AUCACGUAAGGAUAUUCCUACGCAGACAUGAGGAUCACCCAUGUGUUAGUGAAGAAUCGAGGAGAAGGUACAAUGG | 29.5 | 26.8 |  | 
AAAAAGGCAGGAUAUACAUGAGGAUCACCCAUGUGAAAAAAAAAAAAAAAAAAAAAGUGUAGAAGGGUCAAAAA | 56.9 | 46.7 |  | 
AGUAUGCGGCAGGAUAUCCAUCCGCGAAAAGGUGGAGAAGGGCUGACAUGAGGAUCACCCAUGUGCGUCUUGUA | 29.7 | 31 |  | 
ACGCCCUGAGGAUAUCUUUUCCCGUACAUGAGGAUCACCCAUGUUUUCCUCCGGGCUUCGAGAGAAGGCAGGCCCA | 22.3 | 41.2 |  | 
GUACCUUAUGAGAAGGCGGUCAUGAAACAUGAUCGAGGAUAUCAUGUAAACAUGAGGAUCACCCAUGUAUGGGUAUUAUGGUAA |  |  | 61.1 | 11.2
AGUGUGUUAGGAUAUCGGAUAUGCUGGAGGAGGUGGAGUUACGAGAAGGAACAUGAGGAUCACCCAUGUAGGAC | 25.8 | 23.2 |  | 

Sequence | apparent Kd [1] [nM] | apparent Kd [2] [nM] | apparent Kd [3] [nM] | apparent Kd [4] [nM]
GCGACGCGGGAAGGAUAUCCGCUCAGGAGUGUCUCAUGCUAACAUGAGGAUCACCCAUGUUGUCCGGAGAAGGUCCUGUCAGGC | 152 | 288 |  | 
UGUCGGAGCAGAGGAUAUUACAUGAGGAUCACCCAUGUACGAACCAAUAGCUGGAAACAGCAAUGUAAGAAGGCUGCUCCGACA | 11.3 | 79 |  | 
AGAUCAUCAGGAUAUACAUGGGUGAAAAAAGUAUAUCCACUACAUGAGGAUCACCCAUGUAGAAGGGAUGAUCA | 17.3 | 15.1 |  | 
AAUUAGGUCACAGGAUAUACAACUUCCAAUGCUGUAGAAGGGUGUCACAUACUUAGCUGACAUGAGGAUCACCCAUGUAUCCAC |  |  | 184 | 70.5
AGAUUUGUACAUGAGGAUCACCCAUGUUAAUAGGUGUUUGUCAGAAGGCAUUAAUAGAGAUUUAAUGAGGAUAUGAAUUUACAA |  |  | 58.2 | 28.9
UGAGCAUGAGGAUAUACAAGGCGUGCCGUAGCACGAGGUCUACAUGAGGAUCACCCAUGUAGAAGGCAUGUUCU | 16.8 | 36.9 |  | 
UUAGCGUAAGUAAGGAUAUGCUGGUCGAAAGACCAGCAGAAGGUACAUGAGGAUCACCCAUGUGGAUUCGUUAU | 27.8 | 92.6 |  | 
AAGUCGCUAGGAGGAUAUACAUGAUCUCACACAUGUACCGCUCACGCCACAUGAGGAUCACCCAUGUAGAAGGCCUAGAGAGGU | 23.4 | 62.4 |  | 
AAAUUGGUAGAGGAUAUCGCACAGGAUUUACUGCGAGAAGGCUGCACAUGAGGAUCACCCAUGUUUUGUUGCGA | 15.2 | 18.1 |  | 
AUACAUGAGGAUCACCCAUGUUACUGGGUCUUUUUAGAACGUAGAAGGAUGAUAUUAUAAAUAUCAUAGGAUAUACUAUAUUGU | 52 | 59.5 |  | 
ACUUGUAAGCAGAAGGCAGUCAUUGUAUUCGUCAUGUAGACAUGAGGAUCACCCAUGUAUAGUACUGAGGAUAUGCAUCGAUAG | 7.88 | 17.2 |  | 
CGGUCACAUGAGGAUCACCCAUGUACCUACGCGAUGAAGUCGCAGGAUAUCCAUUACUUUACGUAGGAGAAGGGUGACGCUCGC |  |  | 51.1 | 34
AACUACUCUGUGAGGAUAUGCGAUCGUUGAUCAAAGCAGAAGGCACAUGAGGAUCACCCAUGUUCCUACGAGGG | 29.3 | 73.1 |  | 
GUACCUUAUGAGAAGGCGAUCAUGAAACAUGAUCGAGGAUAUCAUGUAAACAUGAGGAUCACCCAUGUAUGGGUAUUAUGGUAU |  |  | 43.9 | 11.3
GUCAGCUCGUGAGGAUAUACAACACUGCUUCGGCAGUGUAUUAAGAUCACAUGAGGAUCACCCAUGUAGAAGGCACGAGCCGAU | 14.3 | 271 |  | 
GGACUUCCUGAGGAUAUUGUAUCACCUGAUUGAUAAGAAGGCAGAACAUGAGGAUCACCCAUGUGGGUACUCGG | 136 | 125 |  | 
GACGGUGAUGUAGGAUAUACGCUGGAAUACAGCGUAGAAGGACAUGAGGAUCACCCAUGUAGAGUGUCUCCAAAUAACACCGUC | 43.5 | 284 |  | 
AUCUAGUCAGGAUAUACGAACCGAUGAAUCGGACGGAACGAACAUGAGGAUCACCCAUGUAGAAGGGACACUCA | 162 | 163 |  | 
CUUAUGUGAGGAUAUGGUGUUGAUCACAGGAAAAAGAUUCUCCAGAAGGCACAUGAGGAUCACCCAUGUAGUGA | 145 | 90 |  | 

Sequence | apparent Kd [1] [nM] | apparent Kd [2] [nM] | apparent Kd [3] [nM] | apparent Kd [4] [nM]
ACAGAGCCUGACAUGAGGAUCACCCAUGUUAGAUUGUUAUGUCAGGAUAUUGUCUAGCAACUAGACAAGAAGGGAUGCUCUGUG |  |  | 392 | 29.8
UGCCAAGCAGGAUAUGCACGUAAUAACAUGAGGAUCACCCAUGUGACCGAUUUAUAUUCUGCAGAAGGGCUUGGAU | 54.9 | 152 |  | 
AUUUAAUUUAGCGAGAUCACAUGAGGAUCACCCAUGUAUAUAUAGGAUAUCAGCUCGUUUAGAGCUGAGAAGGAUAUAUACCGC | 89.8 | 147 |  | 
UUUUCCAGGCAGAAGGGUCCUCACAUGAGGAUCACCCAUGUAAACGUGGAUAGGAUAUGCCACUGGGCUCGAUAAGAGUGGUUC |  |  | 640 | 128
AGCUAGAGAGGAUAUACGUAGGAAAAAAAAGUCUGAUCCCUACAUGAGGAUCACCCAUGUAGAAGGCUCUGGCA | 91.5 | 81.8 |  | 
AGCCAAGCAGGAUAUGCCCGGGAUAACAUGAGGAUCACCCAUGUGACCGAUUGAUGUCCUGCAGAAGGGCUUGGGA | 15.6 | 79.8 |  | 
GUAGAGUCAGGAUAUACGAGAUCGAAAGAUCGUCGAUCCUUACAUGAGGAUCACCCAUGUAGAAGGGACUCUAC | 22.7 | 238 |  | 
UCCGCUCGAGGAUAUACAUGAGGAUCACCCAUGUUUCCCUGUUGCUUGGCCUCAGGAUGUAGAAGGCGACGCUA | 17.6 | 19.8 |  | 
AGGAAGCAAGGAUAUACGAGGAGAAGGUGGAGAGUUAAAGGACAUGAGGAUCACCCAUGUAGAAGGUGCGAGAA | 59.7 | 76.8 |  | 
GUGUAGACAGGAUAUGCUUUGAGCAUAUGAGAGUAUGCUCGACAUGAGGAUCACCCAUGUAGAAGGGUCUACAC | 12.1 | 12.9 |  | 
CUGGUGUGAGGAUAUCAGGACACGUAAGCGGGCGUGUCAAAUGAGAAGGCACAUGAGGAUCACCCAUGUGGGAC | 34 | 214 |  | 
AACAGCUCGUCAGGAUAUAUUAUCUUUUAAUGUAUUUAUGUACAUGAGGAUCACCCAUGUUGUUUGUAGAAGGGACGAGCUGAA | 11.1 | 13.1 |  | 
UUGCCACAUGAGGAUCACCCAUGUGAGGAUAUGGCCCGUUUGGCGUGUGCUGGUUCUGUCAGAAGGCGCGUGGG | 24.5 | 21.7 |  | 
ACAGACCAUCGAGGAUAUGAACAUGAGGAUCACCCAUGUAAGUGGAAGAUGGUGAUUCCUGGGCUUCAGAAGGCGAACGUCAGG | 6.12 | 11.8 |  | 
GAGUAGUUGAAAGGAUAUCGAUUGUUAUAGAAUCGAGAAGGUUCUAACAUGAGGAUCACCCAUGUAGGACUAUUCCUGUGUAUC |  |  | 12.9 | 11
GGAUAGGAGAGAGGAUAUACGUGCUAGAGAUACUAGCAAAAUUUCCUCACAUGAGGAUCACCCAUGUAGAAGGCUGUCCUAUCG | 11.1 | 210 |  | 
GCCCGACAUGAGGAUCACCCAUGUGGGAAACCGCGAGGAUAUCCGGGCCCGAAAGGGCCCGGAGAAGGCGCCGGGC |  |  | 12.5 | 10.9
GGAGCAACAUGAGGAUCACCCAUGUAGGAUAUCGCUAUUGUAAUCAUGAAACAUGAUUACAAUAGCGAGAAGGACAUAUGCUUU | 9.32 | 11.9 |  | 
